The test system of data set [1] is Mus musculus. The experiment in a line: Dose causing a neurological deficit in 50% of mice after ip administration. It is filed as functional. An outline of the steps: (§1)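 Traction test in male Hilltop ICR-derived mice (19-30 g, groups of 8-10) just before electroshock, 15 min after ip or 30 min after oral dosing. Mice placed on a 16-gauge, 65-cm copper wire 40 cm above the table; deficit scored as failure to stay on for 10 s. ND50 with 95% limits by Litchfield-Wilcoxon.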

Data set [2] deals with Mus musculus. The experiment in a line: Protective index is defined as ND50 (i.p.) divided by MES ED50(i.p.). The class given is functional. An outline of the steps: (§2)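 Ratio of ND50 from the wire traction test to MES ED50, both measured by the same route (ip or oral) in the same animals. Quantal dose-response data for each were evaluated by Litchfield-Wilcoxon.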
Data set [3] can be described thus: Lethal dose was measured in mice after ip administration. It is filed as toxicity, organism-based. The settings on record: mouse, in vivo. In outline:
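Male Simonsen ICR-derived mice (16-24 g), groups of three, given compound ip in increasing doses within a behavioral screen. Deaths counted on day 5, and LD50 estimated from 5-day survival. Quantal data analysed by the Litchfield-Wilcoxon method.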

Data set [4] relates to Mus musculus. The experiment in a line: Compound was evaluated for anticonvulsant activity by maximal electroshock assay(MES) in mice after ip administration. It is filed as functional. An outline of the steps:
(§3)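 Male Hilltop ICR-derived mice (19-30 g), groups of 8-10, dosed ip with compound or aqueous vehicle. After 15 min pretreatment, a transcorneal 60-Hz, 50 mA shock was given for 0.2 s. Just before the shock, each mouse was tested on a horizontal wire (10 s). Quantal data were analysed by Litchfield-Wilcoxon to give ED50 with 95% confidence limits.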

Data set [5] concerns Mus musculus. The experiment in a line: Dose of compound causing a neurological deficit in 50% of mice after ip administration. The class given is functional. In outline:
as §1

The test system of data set [6] is Rattus norvegicus. The experiment in a line: Dose of compound causing a neurological deficit in 50% of rat after po administration. It is filed as functional. An outline of the steps: (§4)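 Rats (Simonsen Sprague-Dawley-derived, 80-110 g, groups of 8-10) placed on a suspended 16-gauge, 65-cm copper wire just before electroshock. Deficit scored as inability to remain for 8 s. Pretreatment was 15 min ip or 30 min oral. Quantal data analysed by Litchfield-Wilcoxon to give ND50 with 95% limits.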

Data set [7] deals with Mus musculus. Briefly: Protective index defined as ND50 (p.o.) divided by MES ED50(op). The class given is functional. In outline: as §2
Data set [8] relates to Rattus norvegicus. Briefly: Compound was evaluated for anticonvulsant activity by maximal electroshock assay(MES) in rat after ip administration; […]. The class given is functional. For orientation: The maximal electroshock test induces tonic seizures with an electrical stimulus.
Data set [9] concerns Mus musculus. Briefly: Compound was evaluated for anticonvulsant activity by maximal electroshock assay(MES) in mice after ip administration; 8-13. The class given is functional. An outline of the steps:
as §3

Data set [10] concerns Mus musculus. Briefly: Compound was evaluated for anticonvulsant activity by maximal electroshock assay(MES) in mice after po administration; 23-40. It is filed as functional. An outline of the steps: (§5)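 Male Hilltop ICR-derived mice (19-30 g), groups of 8-10, given compound or aqueous vehicle orally. The transcorneal 60-Hz shock (50 mA, 0.2 s) followed a 30 min pretreatment and a wire-hang neurological check (10 s). ED50 and 95% confidence limits were obtained from quantal data by the Litchfield-Wilcoxon method.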

Data set [11] deals with Rattus norvegicus. Briefly: Compound was evaluated for anticonvulsant activity by maximal electroshock assay(MES) in rat after po administration; 7.3-20. It is filed as functional. An outline of the steps:
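Male Simonsen Sprague-Dawley-derived rats, 80-110 g, groups of 8-10, dosed with compound or aqueous vehicle; pretreatment 15 min after ip or 30 min after oral dosing. Transcorneal electroshock, 150 mA, 60 Hz, 0.2 s, given after the wire test. ED50 with 95% confidence limits from quantal data by Litchfield-Wilcoxon.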

Data set [12] concerns Rattus norvegicus. Briefly: Dose of compound causing a neurological deficit in 50% of rat after ip administration; 31-78. The class given is functional. An outline of the steps: as §4
The test system of data set [13] is Mus musculus. The experiment in a line: Dose of compound causing a neurological deficit in 50% of mice after ip administration; 35-49. The class given is functional. In outline: as §1
For data set [14], the system named is Mus musculus. Briefly: Dose of compound causing a neurological deficit in 50% of mice after po administration; 79-196. It is filed as functional. An outline of the steps:
as §1

Data set [15] concerns Rattus norvegicus. Briefly: Dose of compound causing a neurological deficit in 50% of rat after po administration.
The subject of data set [16] is Mus musculus. The experiment in a line: Compound was evaluated for anticonvulsant activity by maximal electroshock assay(MES) in mice after po administration. The class given is functional. In outline: as §5
Data set [17] has as its system Mus musculus. Briefly: Anticonvulsant activity in mouse maximal electroshock assay following i.p. administration. The settings on record: ip. The class given is functional. An outline of the steps:
as §3

Data set [18] concerns Rattus norvegicus. Briefly: Compound was evaluated for anticonvulsant activity by maximal electroshock assay(MES) in rat after po administration.
Data set [19] has as its system Mus musculus. The experiment in a line: Dose causing a neurological deficit in 50% of mice following p.o. administration. It is filed as functional. In outline: as §1
In data set [20] the test system is Mus musculus. The experiment in a line: compound was evaluated for anticonvulsant activity by maximal electroshock assay(MES) in mice after po administration. The class given is functional. An outline of the steps: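 Male Hilltop ICR-derived mice, 19-30 g, groups of 8-10, dosed orally with compound or aqueous vehicle. Transcorneal electroshock (50 mA, 60 Hz, 0.2 s) delivered 30 min after dosing, immediately after a wire-hang neurological test. ED50 with 95% confidence limits estimated from quantal data by Litchfield-Wilcoxon.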

Data set [21] concerns Mus musculus. Briefly: Compound was evaluated for anticonvulsant activity by maximal electroshock assay(MES) in mice after ip administration; 22-80. It is filed as functional. An outline of the steps: as §3

Each structure is given as a SMILES string.

As a reminder, the LD50 is the dose expected to kill half of the subjects tested. High values mean lower toxicity, low ones greater toxicity. In general, ED50 refers to the midpoint of the dose-response relation. Read a low ED50 as an effect at a small dose.

As for `CCSC(Cn1ccnc1)(SCC)c1ccc2ccccc2c1.Cl`, the ND50 in the data set on Mus musculus [1] stood at 78 mg/kg. Further, the PI in the data set on Mus musculus [2] is listed as 2.2. In [3], this molecule displayed an LD50 of over 100 mg/kg.
Regarding `O=C(Cn1ccnc1)c1cccc2ccccc12`, in data set [3], the LD50 is over 100 mg/kg.
In the data set with Mus musculus [4], `CS(=O)(=O)C(Cn1ccnc1)c1ccc2ccccc2c1.Cl` (stereo not drawn) showed an ED50 of over 40 mg/kg. The ND50 in the data set on Mus musculus [5] is over 40 mg/kg.
Take `COC(Cn1ccnc1)c1ccc2ccccc2c1.Cl` (stereo not drawn): the ND50 is over 100 mg/kg with Rattus norvegicus [6], 46 mg/kg in the data set on Rattus norvegicus [12], 42 mg/kg with Mus musculus [13] and 110 mg/kg in the data set with Mus musculus [14]. Besides, the PI amounted to 3.9 in the data set on Mus musculus [7] and 4.2 in the data set with Mus musculus [2]. Moreover, the ED50 with Rattus norvegicus [8] is 3.8 mg/kg; in the data set on Mus musculus [9], 10 mg/kg; with Mus musculus [10] it was 28 mg/kg; in the data set with Rattus norvegicus [11], 13 mg/kg.
With `CSC(Cn1ccnc1)(SC)c1ccc2ccccc2c1.Cl`, the ND50 in the data set with Mus musculus [1] was found to be 29 mg/kg. Further, the PI in the data set with Mus musculus [2] is given as 0.9. In [3], this molecule registered an LD50 of over 100 mg/kg.
Regarding `Cl.c1ccc2cc(CCn3ccnc3)ccc2c1`, the ND50 is over 100 mg/kg in the data set with Rattus norvegicus [15], 31 mg/kg in the data set with Mus musculus [1] and over 100 mg/kg in the data set with Mus musculus [19]. Moreover, the PI with Mus musculus [7] was over 2.1; with Mus musculus [2], 1.4. For the same molecule, the ED50 was 47 mg/kg in the data set with Mus musculus [16], 22 mg/kg with Mus musculus [17] and 54 mg/kg in the data set on Rattus norvegicus [18]. Moreover, the 50% lethal dose (LD50) in data set [3] was over 100 mg/kg.
In turn, `Cl.c1ccc2cc(C3(Cn4ccnc4)SCCS3)ccc2c1` displayed an ED50 in the data set on Mus musculus [20] of 70 mg/kg. Besides, the PI in the data set with Mus musculus [7] was 1.8; in the data set on Mus musculus [2], 2.4. Also, the ND50 with Mus musculus [1] was 64 mg/kg; in the data set with Mus musculus [19] it was 125 mg/kg. The molecule further had an LD50 in [3] of over 30 mg/kg.
In the data set with Mus musculus [21], `Cl.O=C(Cn1ccnc1)c1ccc2cc(Br)ccc2c1` registered an ED50 of 41 mg/kg.
In the data set with Mus musculus [1], `CSC(Cn1ccnc1)c1ccc2ccccc2c1.Cl` (stereo not drawn) came in with an ND50 of 76 mg/kg. In addition, the ED50 with Mus musculus [17] came out at 37 mg/kg. The PI in the data set with Mus musculus [2] is given as 2.1.
Consider `Cc1cc2cccc(C(=O)Cn3ccnc3)c2cc1C.Cl`, for which the ND50 in the data set with Mus musculus [1] is over 300 mg/kg. In addition, in the data set on Mus musculus [17], the 50% effect level (ED50) was put at a dose of 80 mg/kg. Also, the PI with Mus musculus [2] is reported as over 3.8.
Consider `CCC1(c2ccccc2)C(=O)NC(=O)NC1=O` [PHENOBARBITAL], for which the PI was found to be 1.9 in the data set with Mus musculus [7] and 2 with Mus musculus [2]. Also, the ND50 in the data set with Mus musculus [1] came to 30 mg/kg; in the data set on Mus musculus [19], 36 mg/kg. Moreover, the results for the ED50 with Mus musculus [16] and with Mus musculus [17] were 19 mg/kg and 15 mg/kg, respectively. In data set [3], this molecule gave an LD50 of over 100 mg/kg.
For `C[S+]([O-])C(Cn1ccnc1)c1ccc2ccccc2c1.Cl` (stereo not drawn), in the data set on Mus musculus [4], the ED50 was over 40 mg/kg. Also, the ND50 with Mus musculus [5] was over 40 mg/kg.
`Cl.c1ccc2cc(C3(Cn4ccnc4)SCCCS3)ccc2c1`: the 50% effect level in the data set with Mus musculus [17] (ED50) was put at a dose of 65 mg/kg. Also, in the data set with Mus musculus [2], the PI came to 1.4. Further, the LD50 in data set [3] was over 100 mg/kg.
